Each structure is given as a SMILES string. The source made the active and inactive calls. The calls are words filed in the database; no cut-off is given here.

One assay relates to PC-3. Briefly: Induction of myristoylated AKT2 M225G mutant Ser473 hyperphosphorylation expressed in PC3 cells at 2.5 uM after 30 mins by immunoblotting. In kind it is cell-based. Background: In western blotting, separated proteins are transferred to a membrane and probed.
Assay [1] deals with RAC-alpha serine/threonine-protein kinase (Homo sapiens, UniProt P31749). The assay is described as follows: Induction of AKT1 Thr308 phosphorylation expressed in IGF1-stimulated HEK293 cells treated 20 mins before IGF1 stimulation by immunoblotting. In kind it is cell-based. In outline:
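HEK293 cells (not transfected), serum-starved overnight, then given inhibitor for 20 min before 50 ng/ml IGF-1 for a further 10 min. Cells detached in ice-cold Ca/Mg-free PBS with 0.04% EDTA and lysed in Tris pH 7.5 Triton buffer with protease/phosphatase inhibitors. Lysates cleared at 14000 g, protein equalised by Bradford, and pThr308, pSer473 and GSK3β pSer9 read by immunoblot with ECL.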

The subject of another assay is HEK-293T. The assay is described as follows: Induction myristoylated AKT2 M225G mutant Thr308 hyperphosphorylation expressed in HEK293T cells at 2.5 uM after 30 mins pretreated with PDK1 inhibitor BX-795 for 10 mins before compound addition by immunoblotting. In kind it is cell-based.
The subject of assay [2] is RAC-alpha serine/threonine-protein kinase (Homo sapiens), P31749 [M227G,D292A]. The assay is described as follows: Induction of nonmyristoylated AKT1 M227G and kinase dead D292A mutant Thr308 hyperphosphorylation expressed in HEK293T cells at 2.5 uM after 30 mins by immunoblotting. In kind it is cell-based. The following applies: HEK-293T.
Assay [3] shares this test system. The assay is described as follows: Induction of myristoylated AKT1 M227G and kinase dead D292A mutant Thr308 hyperphosphorylation expressed in PC3 cells at 2.5 uM after 30 mins by immunoblotting. In kind it is cell-based. Conditions: PC-3.
The subject of assay [4] is RAC-alpha serine/threonine-protein kinase (Homo sapiens), P31749 [M227G]. Briefly: Induction of myristoylated AKT1 M227G Thr308 hyperphosphorylation expressed in MCF7 cells at 2.5 uM after 30 mins by immunoblotting. In kind it is cell-based.
Assay [5] has as its target Serine/threonine-protein kinase D3 (Homo sapiens) (UniProt O94806). The assay is described as follows: Inhibition of PRKCN at 1 uM in presence of 10 uM ATP by Select Screen kinase assay relative to untreated control.
Assay [6] addresses Protein kinase C theta type (Homo sapiens) (UniProt Q04759). The assay is described as follows: Inhibition of PRKCQ at 1 uM in presence of 10 uM ATP by Select Screen kinase assay relative to untreated control.
Assay [7] addresses cAMP-dependent protein kinase catalytic subunit PRKX (Homo sapiens) (UniProt P51817). Briefly: Inhibition of PRKX at 1 uM in presence of 10 uM ATP by Select Screen kinase assay relative to untreated control.
Assay [8] deals with Proto-oncogene tyrosine-protein kinase receptor Ret (Homo sapiens), P07949 [Y791F]. The assay is described as follows: Inhibition of RET Y791F mutant at 1 uM in presence of 10 uM ATP by Select Screen kinase assay relative to untreated control. In outline:
(§1)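 Profiling panel of 220 purified kinases (SelectScreen), each compound tested at 1 μM. Read-out is percent inhibition of kinase activity.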

The target of assay [9] is Tyrosine-protein kinase BTK (Homo sapiens) (UniProt Q06187). The assay is described as follows: Inhibition of BTK at 1 uM in presence of 10 uM ATP by Select Screen kinase assay relative to untreated control. In outline: (§2)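 Single-point screen at 1 μM against a panel of 220 purified kinases, run by Invitrogen staff as a SelectScreen profiling service. Read-out is percent inhibition of kinase activity.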

Assay [10] deals with Ribosomal protein S6 kinase alpha-6 (Homo sapiens) (UniProt Q9UK32). The assay is described as follows: Inhibition of RPS6KA6 at 1 uM in presence of 10 uM ATP by Select Screen kinase assay relative to untreated control. In outline: (§3)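 Commercial SelectScreen profiling panel of 220 purified kinases. Each kinase was tested at a single inhibitor concentration of 1 μM, and activity was expressed as percent inhibition.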

In assay [11] the target is Serine/threonine-protein kinase MRCK beta (Homo sapiens) (UniProt Q9Y5S2). The assay is described as follows: Inhibition of CDC42 binding protein beta at 1 uM in presence of 10 uM ATP by Select Screen kinase assay relative to untreated control. In short, it runs like this: as §2
Sequence of Serine/threonine-protein kinase MRCK beta (Homo sapiens) (Q9Y5S2 whole entry): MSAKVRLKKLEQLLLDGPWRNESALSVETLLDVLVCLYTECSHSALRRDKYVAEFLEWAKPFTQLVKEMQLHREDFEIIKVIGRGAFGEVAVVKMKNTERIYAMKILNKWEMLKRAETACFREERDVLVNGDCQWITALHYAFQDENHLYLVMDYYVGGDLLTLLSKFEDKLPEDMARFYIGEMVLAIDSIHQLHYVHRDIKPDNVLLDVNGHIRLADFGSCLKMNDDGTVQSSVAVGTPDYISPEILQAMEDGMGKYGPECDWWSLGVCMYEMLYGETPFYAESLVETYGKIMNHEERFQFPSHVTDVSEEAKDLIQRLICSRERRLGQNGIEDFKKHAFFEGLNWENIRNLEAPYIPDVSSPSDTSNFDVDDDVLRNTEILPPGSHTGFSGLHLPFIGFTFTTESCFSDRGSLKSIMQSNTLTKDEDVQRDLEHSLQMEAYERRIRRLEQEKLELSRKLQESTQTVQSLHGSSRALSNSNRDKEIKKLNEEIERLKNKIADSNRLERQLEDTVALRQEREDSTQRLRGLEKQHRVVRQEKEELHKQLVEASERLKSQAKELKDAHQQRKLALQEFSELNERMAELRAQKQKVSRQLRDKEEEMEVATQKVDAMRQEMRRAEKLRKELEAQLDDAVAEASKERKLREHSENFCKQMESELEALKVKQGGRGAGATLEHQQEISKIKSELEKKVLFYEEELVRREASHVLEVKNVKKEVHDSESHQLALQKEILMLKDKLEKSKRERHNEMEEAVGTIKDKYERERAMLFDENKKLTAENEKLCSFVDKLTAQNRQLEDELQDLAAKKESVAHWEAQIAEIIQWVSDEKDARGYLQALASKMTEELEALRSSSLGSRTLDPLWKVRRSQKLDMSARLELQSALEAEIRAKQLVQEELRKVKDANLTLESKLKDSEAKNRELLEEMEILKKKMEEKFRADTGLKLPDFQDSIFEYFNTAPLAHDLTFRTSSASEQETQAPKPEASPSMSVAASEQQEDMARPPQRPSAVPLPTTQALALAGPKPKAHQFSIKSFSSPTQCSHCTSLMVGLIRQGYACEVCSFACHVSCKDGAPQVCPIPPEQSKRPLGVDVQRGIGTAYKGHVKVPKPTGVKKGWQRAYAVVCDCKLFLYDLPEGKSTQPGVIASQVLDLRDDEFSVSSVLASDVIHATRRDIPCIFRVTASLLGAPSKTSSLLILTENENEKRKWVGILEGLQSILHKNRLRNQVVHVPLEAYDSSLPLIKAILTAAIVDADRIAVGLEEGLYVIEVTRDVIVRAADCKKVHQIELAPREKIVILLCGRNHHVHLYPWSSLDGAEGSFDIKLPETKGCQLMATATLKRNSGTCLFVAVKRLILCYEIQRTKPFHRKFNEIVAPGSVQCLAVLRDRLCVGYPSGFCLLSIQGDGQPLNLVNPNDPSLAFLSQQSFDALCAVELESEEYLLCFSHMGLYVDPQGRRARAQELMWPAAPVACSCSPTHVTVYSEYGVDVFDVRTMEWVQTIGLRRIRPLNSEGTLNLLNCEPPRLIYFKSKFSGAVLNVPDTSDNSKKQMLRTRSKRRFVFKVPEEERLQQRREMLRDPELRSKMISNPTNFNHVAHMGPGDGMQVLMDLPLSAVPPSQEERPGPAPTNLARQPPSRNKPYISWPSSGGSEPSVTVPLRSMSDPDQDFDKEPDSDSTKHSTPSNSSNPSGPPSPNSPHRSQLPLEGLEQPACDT
Assay [12] concerns the target Ephrin type-B receptor 3 (Homo sapiens) (UniProt P54753). The assay is described as follows: Inhibition of EPHB3 at 1 uM in presence of 10 uM ATP by Select Screen kinase assay relative to untreated control. In outline: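 Part of a 220-kinase panel of purified kinases, each tested with compound at 1 μM. Percent inhibition was measured in the Invitrogen SelectScreen profiling assay.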

For assay [13], the target named is Receptor-type tyrosine-protein kinase FLT3 (Homo sapiens) (UniProt P36888). Briefly: Inhibition of FLT3 at 1 uM in presence of 10 uM ATP by Select Screen kinase assay relative to untreated control. In outline: (§4)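 Single-concentration profiling at 1 μM against a panel of 220 purified kinases, run as an outsourced SelectScreen kinase profiling service. Activity is expressed as percent inhibition.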

In assay [14] the test system is Tyrosine-protein kinase JAK2 (Homo sapiens), O60674 [V617F]. The assay is described as follows: Inhibition of JAK2 JH1 JH2 domain V617F mutant at 1 uM in presence of 10 uM ATP by Select Screen kinase assay relative to untreated control.
Assay [15] addresses Mast/stem cell growth factor receptor Kit (Homo sapiens) (UniProt P10721). The assay is described as follows: Inhibition of KIT at 1 uM in presence of 100 uM ATP by Select Screen kinase assay relative to untreated control. In outline:
as §4

Assay [16] has as its target Mitogen-activated protein kinase 11 (Homo sapiens) (UniProt Q15759). The assay is described as follows: Inhibition of MAPK11 at 1 uM in presence of 100 uM ATP by Select Screen kinase assay relative to untreated control.
The target of assay [17] is Serine/threonine-protein kinase MARK1 (Homo sapiens) (UniProt Q9P0L2). The assay is described as follows: Inhibition of MARK1 at 1 uM in presence of 10 uM ATP by Select Screen kinase assay relative to untreated control.
For assay [18], the target named is Muscle, skeletal receptor tyrosine-protein kinase (Homo sapiens) (UniProt O15146). The assay is described as follows: Inhibition of MUSK at 1 uM in presence of 100 uM ATP by Select Screen kinase assay relative to untreated control.
Assay [19] deals with Platelet-derived growth factor receptor alpha (Homo sapiens), P16234 [T674I]. Briefly: Inhibition of PDGFRalpha T674I mutant at 1 uM in presence of 10 uM ATP by Select Screen kinase assay relative to untreated control. In outline: as §3
Assay [20] concerns the target Platelet-derived growth factor receptor beta (Homo sapiens) (UniProt P09619). Briefly: Inhibition of PDGFRbeta at 1 uM in presence of 100 uM ATP by Select Screen kinase assay relative to untreated control.
In assay [21] the target is Serine/threonine-protein kinase N1 (Homo sapiens) (UniProt Q16512). Briefly: Inhibition of PKN1 at 1 uM in presence of 10 uM ATP by Select Screen kinase assay relative to untreated control. In short, it runs like this: as §1
Assay [22] concerns the target Protein kinase C alpha type (Homo sapiens) (UniProt P17252). Briefly: Inhibition of PRKCA at 1 uM in presence of 10 uM ATP by Select Screen kinase assay relative to untreated control.
The target in assay [23] is Serine/threonine-protein kinase PAK 3 (Homo sapiens) (UniProt O75914). The assay is described as follows: Inhibition of PAK3 at 1 uM in presence of 10 uM ATP by Select Screen kinase assay relative to untreated control.
Sequence of Serine/threonine-protein kinase PAK 3 (Homo sapiens) (O75914 whole entry, looked up): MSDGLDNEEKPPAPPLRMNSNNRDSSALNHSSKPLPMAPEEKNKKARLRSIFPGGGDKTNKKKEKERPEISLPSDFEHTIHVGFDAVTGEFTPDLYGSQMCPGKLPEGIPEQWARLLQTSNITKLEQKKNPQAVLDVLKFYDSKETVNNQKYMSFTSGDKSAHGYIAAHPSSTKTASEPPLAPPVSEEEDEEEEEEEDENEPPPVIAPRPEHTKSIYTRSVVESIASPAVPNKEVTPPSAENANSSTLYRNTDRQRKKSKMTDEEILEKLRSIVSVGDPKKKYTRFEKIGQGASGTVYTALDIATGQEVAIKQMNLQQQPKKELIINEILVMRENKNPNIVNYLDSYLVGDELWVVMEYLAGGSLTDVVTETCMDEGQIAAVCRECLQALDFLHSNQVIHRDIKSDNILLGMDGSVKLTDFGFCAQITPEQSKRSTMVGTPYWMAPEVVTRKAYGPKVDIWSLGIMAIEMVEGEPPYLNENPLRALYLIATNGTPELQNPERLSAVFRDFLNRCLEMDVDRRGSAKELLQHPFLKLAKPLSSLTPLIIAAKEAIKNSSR

Sequence of Mitogen-activated protein kinase 11 (Homo sapiens) (Q15759 whole entry): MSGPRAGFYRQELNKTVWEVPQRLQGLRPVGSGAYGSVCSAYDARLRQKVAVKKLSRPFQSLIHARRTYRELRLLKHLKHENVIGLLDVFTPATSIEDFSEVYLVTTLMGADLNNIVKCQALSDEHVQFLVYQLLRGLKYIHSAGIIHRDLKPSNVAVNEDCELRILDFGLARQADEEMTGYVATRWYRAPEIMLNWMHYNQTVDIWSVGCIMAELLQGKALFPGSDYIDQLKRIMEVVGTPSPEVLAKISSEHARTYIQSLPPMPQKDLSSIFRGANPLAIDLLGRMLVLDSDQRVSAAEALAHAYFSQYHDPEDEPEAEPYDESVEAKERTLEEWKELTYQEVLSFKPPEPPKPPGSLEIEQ
Sequence of Serine/threonine-protein kinase D3 (Homo sapiens) (O94806 whole entry): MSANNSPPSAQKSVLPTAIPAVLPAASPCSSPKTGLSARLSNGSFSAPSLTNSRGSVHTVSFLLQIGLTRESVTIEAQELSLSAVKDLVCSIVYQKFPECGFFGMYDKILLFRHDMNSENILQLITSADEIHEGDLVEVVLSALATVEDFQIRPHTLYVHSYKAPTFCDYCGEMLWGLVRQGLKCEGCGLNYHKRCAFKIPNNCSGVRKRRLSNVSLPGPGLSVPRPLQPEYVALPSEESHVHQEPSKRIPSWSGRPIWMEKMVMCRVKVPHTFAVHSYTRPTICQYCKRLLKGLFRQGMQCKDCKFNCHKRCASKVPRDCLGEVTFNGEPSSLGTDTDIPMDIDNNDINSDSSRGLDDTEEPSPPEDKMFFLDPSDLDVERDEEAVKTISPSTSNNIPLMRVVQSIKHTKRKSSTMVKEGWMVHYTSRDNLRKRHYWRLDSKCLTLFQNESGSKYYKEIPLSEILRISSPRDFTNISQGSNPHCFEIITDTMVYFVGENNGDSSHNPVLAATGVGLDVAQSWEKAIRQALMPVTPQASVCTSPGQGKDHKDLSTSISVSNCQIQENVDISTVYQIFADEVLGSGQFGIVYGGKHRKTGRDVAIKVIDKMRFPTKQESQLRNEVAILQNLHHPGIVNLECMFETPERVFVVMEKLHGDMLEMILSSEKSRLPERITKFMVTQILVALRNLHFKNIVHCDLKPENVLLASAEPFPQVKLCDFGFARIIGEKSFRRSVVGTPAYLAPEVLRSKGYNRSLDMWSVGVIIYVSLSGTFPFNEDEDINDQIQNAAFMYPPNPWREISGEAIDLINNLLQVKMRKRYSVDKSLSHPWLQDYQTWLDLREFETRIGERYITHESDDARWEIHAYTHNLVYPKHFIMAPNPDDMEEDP
Sequence of Mast/stem cell growth factor receptor Kit (Homo sapiens) (P10721 whole entry): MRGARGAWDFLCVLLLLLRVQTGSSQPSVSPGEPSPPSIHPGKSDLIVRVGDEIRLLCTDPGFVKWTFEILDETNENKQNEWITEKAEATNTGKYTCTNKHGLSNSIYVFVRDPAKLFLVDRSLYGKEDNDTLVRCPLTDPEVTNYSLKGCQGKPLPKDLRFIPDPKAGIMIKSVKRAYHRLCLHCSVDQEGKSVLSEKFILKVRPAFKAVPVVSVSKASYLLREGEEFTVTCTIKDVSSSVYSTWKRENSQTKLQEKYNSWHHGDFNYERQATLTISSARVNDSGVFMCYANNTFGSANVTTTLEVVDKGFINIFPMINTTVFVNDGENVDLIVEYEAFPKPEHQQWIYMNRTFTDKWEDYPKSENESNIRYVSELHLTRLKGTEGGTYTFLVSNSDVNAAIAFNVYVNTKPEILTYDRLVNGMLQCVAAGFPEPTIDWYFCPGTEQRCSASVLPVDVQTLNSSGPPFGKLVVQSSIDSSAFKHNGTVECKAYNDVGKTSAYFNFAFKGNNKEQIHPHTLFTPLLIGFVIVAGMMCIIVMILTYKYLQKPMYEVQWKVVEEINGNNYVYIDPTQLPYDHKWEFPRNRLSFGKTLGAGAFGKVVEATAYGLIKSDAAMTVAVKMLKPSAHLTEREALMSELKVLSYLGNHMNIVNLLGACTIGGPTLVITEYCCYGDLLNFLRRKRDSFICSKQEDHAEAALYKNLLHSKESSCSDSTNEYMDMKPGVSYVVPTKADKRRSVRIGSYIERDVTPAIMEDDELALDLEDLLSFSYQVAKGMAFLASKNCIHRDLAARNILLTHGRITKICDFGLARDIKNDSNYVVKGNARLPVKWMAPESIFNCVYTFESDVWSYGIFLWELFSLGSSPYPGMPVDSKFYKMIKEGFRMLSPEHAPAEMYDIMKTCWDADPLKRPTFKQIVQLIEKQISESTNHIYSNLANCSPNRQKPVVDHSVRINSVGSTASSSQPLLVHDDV
Sequence of cAMP-dependent protein kinase catalytic subunit PRKX (Homo sapiens) (P51817 whole entry): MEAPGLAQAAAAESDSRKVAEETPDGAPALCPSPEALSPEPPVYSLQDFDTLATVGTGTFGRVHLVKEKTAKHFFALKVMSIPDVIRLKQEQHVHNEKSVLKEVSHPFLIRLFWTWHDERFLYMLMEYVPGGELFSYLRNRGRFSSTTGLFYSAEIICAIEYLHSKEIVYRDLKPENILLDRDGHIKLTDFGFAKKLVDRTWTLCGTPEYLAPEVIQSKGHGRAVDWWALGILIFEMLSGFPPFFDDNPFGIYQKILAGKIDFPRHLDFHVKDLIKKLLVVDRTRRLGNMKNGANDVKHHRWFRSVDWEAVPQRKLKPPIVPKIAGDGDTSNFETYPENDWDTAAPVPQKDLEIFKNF

With `CCCc1cc(-c2cncc(OC[C@@H](N)Cc3c[nH]c4ccccc34)c2)cc2c(C)n[nH]c12`, the result (with PC-3; in assay [2]; in assay [3]; in assay [4]) was Active. Also, the result (in assay [1]; in the assay on HEK-293T) was inactive.

On to `COc1ccccc1N1CCN(c2ncnc3[nH]nc(Br)c23)CC1`, for which the inhibition in [5] amounted to 18%; in assay [6], 15%; in [7], 21%; in assay [8], 48%; in assay [9], 11%; in [10], 28%. The inhibition in assay [11] is 3%; in assay [12] it was 13%; in assay [13] it was 60%; in assay [14], -3%; in assay [15], -7%; in assay [16], 4%. For the same molecule, the inhibition in assay [17] turned out to be 23%; in assay [18], 19%; in [19], 8%; in [20] it was 2%; in assay [21], 18%; in assay [22] it was 21%.

For the molecule `O=C(NCCCNc1nc(Nc2cccc(NC(=O)N3CCCC3)c2)ncc1I)c1cccs1`, the inhibition in assay [5] is 83%; in assay [6], 38%; in assay [7] it was 105%; in [8] it was 91%; in assay [9] it was 23%; in assay [10], 58%. The inhibition in assay [11] came to 14%; in assay [12], 10%; in [13] it was 95%; in [14], 105%; in assay [15] it was 13%; in assay [16] it was 6%. Also, the inhibition in [17] was 95%; in [18], 76%; in assay [23], -2%; in assay [19], 55%; in assay [20], 84%; in assay [21], 84%. Also, the inhibition in [22] was 61%.

On to `Cc1n[nH]c2ccc(-c3cncc(OC[C@@H](N)Cc4c[nH]c5ccccc45)c3)cc12`, for which the outcome in [1] was Active. In addition, in assay [23], the inhibition was 45%.

One may read the inhibition as the change of the read-out against control, counted positive when it falls.
